Data taken from ChEMBL document CHEMBL1124127, “Central dopaminergic and 5-hydroxytryptaminergic effects of C3-methylated derivatives of 8-hydroxy-2-(di-n-propylamino)tetralin” (J Med Chem, 1988).
pIC50: −log10 of the molar value.

Tests used:
[1] = target: T1, 5-hydroxytryptamine receptor 1A (Rattus norvegicus, UniProt P19327); assay: Inhibitory activity tested in vitro at 5-hydroxytryptamine 1A receptor binding site in rat
T1 sequence (P19327 whole entry): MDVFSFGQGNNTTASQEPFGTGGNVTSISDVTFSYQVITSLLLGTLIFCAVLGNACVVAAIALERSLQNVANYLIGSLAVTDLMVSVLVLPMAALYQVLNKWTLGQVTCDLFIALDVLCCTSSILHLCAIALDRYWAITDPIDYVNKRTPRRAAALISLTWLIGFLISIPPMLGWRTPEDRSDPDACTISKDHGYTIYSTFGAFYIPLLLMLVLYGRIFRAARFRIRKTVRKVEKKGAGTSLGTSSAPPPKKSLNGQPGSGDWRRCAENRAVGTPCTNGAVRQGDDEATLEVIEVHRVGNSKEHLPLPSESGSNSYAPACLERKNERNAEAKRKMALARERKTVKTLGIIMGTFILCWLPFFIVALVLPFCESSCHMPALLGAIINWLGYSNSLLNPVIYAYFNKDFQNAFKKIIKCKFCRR
Method in brief: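 Competition binding used rat brain membranes washed in 50 mM Tris-HCl pH 7.4, preincubated 10 min at 37 °C to remove 5-HT, and used at 10 mg wet tissue/mL. Assay: 1 nM [3H]-8-OH-DPAT, 3 mM CaCl2, 100 µM pargyline, 15 min at 37 °C, then filtration on PEI-treated filters. Nonspecific binding was set with 10 µM 5-HT. IC50 came from four-parameter logistic regression, mean ± SEM of N experiments.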

[2] = tested on: Rattus norvegicus; assay: Effect on in vivo accumulation of […] was measured in rat corpus striatum at 59(Micromol/kg) dose; format: functional
Method in brief: (§1)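 Rats not pretreated with reserpine received test drug (hydrochloride or hydrobromide salt) sc in the neck region 60 min before death. NSD 1015 decarboxylase inhibitor (100 mg/kg, i.e., 573 μmol/kg, ip) was given 30 min before decapitation. Brain was dissected on ice. Tissue was homogenized in 0.1 M perchloric acid with α-methyl-DOPA internal standard. Analytes were quantified by ion-pair reversed-phase HPLC-electrochemical detection. Values are means ± SEM, n = 3-7 per treated group.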

[3] = tested on: Rattus norvegicus; assay: Effect on in vivo accumulation of dopamine(DA) was measured in rat limbic system at 59(Micromol/kg) dose; format: functional
Method in brief: (§2)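 Non-reserpinized rats got the test drug sc in the neck (5 mL/kg) 60 min before death, and NSD 1015 (573 µmol/kg ip) 30 min before death. After decapitation, the limbic system was dissected on ice, frozen and homogenized in 0.1 M perchloric acid with α-methyl-DOPA internal standard. DA was measured by ion-pair reversed-phase HPLC with electrochemical detection. Data are mean ± SEM (controls n=17-19, treated 3-7), analysed by ANOVA/Dunnett.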

[4] = tested on: Rattus norvegicus; assay: Effect on in vivo accumulation of DOPA was measured in rat limbic system at 59(Micromol/kg) dose; format: functional; method in brief: as §1
[5] = tested on: Rattus norvegicus; assay: Effect on in vivo accumulation of 5-HTP was measured in rat corpus striatum at 59(umol/kg) dose; format: functional; method in brief: as §1
[6] = tested on: Rattus norvegicus; assay: Effect on in vivo accumulation of 5-HTP was measured in rat limbic system at 59(Micromol/kg) dose; format: functional; method in brief: as §1
[7] = tested on: Rattus norvegicus; assay: Effect on in vivo accumulation of DOPA was measured in rat corpus striatum at 59(Micromol/kg) dose; format: functional; method in brief: as §1
[8] = tested on: Rattus norvegicus; assay: Effect on in vivo accumulation of dopamine(DA) was measured in rat limbic system at 5.9 (umol/kg) dose; format: functional; method in brief: as §2
[9] = tested on: Rattus norvegicus; assay: Effect on in vivo accumulation of DOPA was measured in rat limbic system at 5.9 (umol/kg) dose; format: functional; method in brief: as §1
[10] = tested on: Rattus norvegicus; assay: Effect on in vivo accumulation of […] was measured in rat corpus striatum at 5.9 (umol/kg) dose; format: functional; method in brief: as §1
[11] = tested on: Rattus norvegicus; assay: Effect on in vivo accumulation of 5-HTP was measured in rat corpus striatum at 5.9(umol/kg) dose; format: functional; method in brief: as §1
[12] = tested on: Rattus norvegicus; assay: Effect on in vivo accumulation of 5-HTP was measured in rat limbic system at 5.9 (umol/kg) dose; format: functional; method in brief: as §1
[13] = tested on: Rattus norvegicus; assay: Effect on in vivo accumulation of DOPA was measured in rat corpus striatum at 5.9 (umol/kg) dose; format: functional; method in brief: as §1
[14] = tested on: Rattus norvegicus; assay: Effect on in vivo accumulation of dopamine(DA) was measured in rat limbic system at 50(Micromol/kg) dose; format: functional; method in brief: as §2
[15] = tested on: Rattus norvegicus; assay: Effect on in vivo accumulation of DOPA was measured in rat limbic system at 50(Micromol/kg) dose; format: functional; method in brief: as §1
[16] = tested on: Rattus norvegicus; assay: Effect on in vivo accumulation of […] was measured in rat corpus striatum at 50(Micromol/kg) dose; format: functional; method in brief: as §1
[17] = tested on: Rattus norvegicus; assay: Effect on in vivo accumulation of 5-HTP was measured in rat corpus striatum at 50(umol/kg) dose; format: functional; method in brief: as §1
[18] = tested on: Rattus norvegicus; assay: Effect on in vivo accumulation of 5-HTP was measured in rat limbic system at 50(Micromol/kg) dose; format: functional; method in brief: as §1
[19] = tested on: Rattus norvegicus; assay: Effect on in vivo accumulation of DOPA was measured in rat corpus striatum at 50(Micromol/kg) dose; format: functional; method in brief: as §1
[20] = tested on: Rattus norvegicus; assay: Effect on in vivo accumulation of dopamine(DA) was measured in rat limbic system at 43(Micromol/kg) dose; format: functional; method in brief: as §2
[21] = tested on: Rattus norvegicus; assay: Effect on in vivo accumulation of DOPA was measured in rat limbic system at 43(Micromol/kg) dose; format: functional; method in brief: as §1
[22] = tested on: Rattus norvegicus; assay: Effect on in vivo accumulation of […] was measured in rat corpus striatum at 43(Micromol/kg) dose; format: functional; method in brief: as §1
[23] = tested on: Rattus norvegicus; assay: Effect on in vivo accumulation of 5-HTP was measured in rat corpus striatum at 43(umol/kg) dose; format: functional; method in brief: as §1
[24] = tested on: Rattus norvegicus; assay: Effect on in vivo accumulation of 5-HTP was measured in rat limbic system at 43(Micromol/kg) dose; format: functional; method in brief: as §1
[25] = tested on: Rattus norvegicus; assay: Effect on in vivo accumulation of DOPA was measured in rat corpus striatum at 43(Micromol/kg) dose; format: functional; method in brief: as §1

SMILES	pIC50 [1]	Activity [2] [ng/g]	Activity [3] [ng/g]	Activity [4] [ng/g]	Activity [5] [ng/g]	Activity [6] [ng/g]	Activity [7] [ng/g]	further results
CCCN(CCC)[C@H]1Cc2c(O)cccc2C[C@H]1C (stereo in doubt; (+))	5.62	–	–	–	–	–	–	–
CCCN(CCC)[C@H]1Cc2c(O)cccc2C[C@@H]1C (stereo in doubt; (+))	7.22	–	–	–	–	–	–	–
CCCN[C@H]1Cc2c(O)cccc2C[C@@H]1C (stereo in doubt; (+)-9)	–	4249	1030	426	<67.4	125	957	–
CCCN[C@H]1Cc2c(O)cccc2C[C@H]1C (stereo in doubt; (+)-13)	–	5133	1186	<271	101	140	<525	Activity [8]: 1292 ng/g; Activity [9]: 365 ng/g; Activity [10]: 5924 ng/g; Activity [11]: 104 ng/g; Activity [12]: 131 ng/g; Activity [13]: 1013 ng/g
CCCN(CCC)[C@H]1Cc2c(O)cccc2C[C@H]1C (stereo in doubt; (+)-15)	5.62	–	–	–	–	–	–	Activity [14]: <609 ng/g; Activity [15]: <507 ng/g; Activity [16]: <2758 ng/g; Activity [17]: 115 ng/g; Activity [18]: 197 ng/g; Activity [19]: 1157 ng/g
CCCN(CCC)[C@H]1Cc2c(O)cccc2C[C@H]1C (stereo in doubt; (-))	6.31	–	–	–	–	–	–	–
CCCN(CCC)[C@H]1Cc2c(O)cccc2C[C@@H]1C (stereo in doubt; (-))	5.77	–	–	–	–	–	–	–
CCCN[C@H]1Cc2c(O)cccc2C[C@@H]1C (stereo in doubt; (-)-9)	–	5588	975	<340	105	169	978	–
CCCN(CCC)[C@H]1Cc2c(O)cccc2C[C@@H]1C (stereo in doubt; (-)-11)	5.77	–	–	–	–	–	–	Activity [20]: <800 ng/g; Activity [21]: 381 ng/g; Activity [22]: <4181 ng/g; Activity [23]: 117 ng/g; Activity [24]: 136 ng/g; Activity [25]: 1039 ng/g
CCCN[C@H]1Cc2c(O)cccc2C[C@H]1C (stereo in doubt; (-)-13)	–	5365	1148	365	103	151	932	–
